In ChEMBL document CHEMBL1649247, “Fluoroquinolone resistance in Mycobacterium tuberculosis and mutations in gyrA and gyrB” (2009):
Values after ≈ are worked out from the molar mass of the structure shown. Active and inactive are the calls of the source. No cut-off for these calls is given here.

Key:
[1] = tested on: Mycobacterium tuberculosis; assay: Antimycobacterial activity against multidrug-resistant Mycobacterium tuberculosis 02-2934 harboring gyrA Ala90Val mutant gene by resazurin microtiter assay; assay type: functional
Summary of the method: (§1)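 Isolates taken from fresh Löwenstein-Jensen subcultures grown at 37°C for at most 4 weeks. Drug stocks 1 mg/ml in 0.1 N NaOH, filter sterilized, stored at −20°C less than 2 months. MIC read by resazurin microtiter assay following a previously described protocol.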

[2] = tested on: Mycobacterium tuberculosis; assay: Antimycobacterial activity against Mycobacterium tuberculosis 08-0773 harboring gyrA Pro8Ala mutant gene assessed as microbial susceptibility by agar proportion method; assay type: functional, organism-based
Summary of the method: (§2)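 Clinical isolates freshly subcultured on Löwenstein-Jensen medium, held at 37°C no longer than 4 weeks. Fluoroquinolone stocks 1 mg/ml in 0.1 N NaOH, filter sterilized, kept at −20°C under 2 months. Standard proportion method on 7H11 agar; breakpoints 2 mg/liter ofloxacin, 0.5 mg/liter moxifloxacin and gatifloxacin; scored susceptible or resistant.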

[3] = tested on: Mycobacterium tuberculosis; assay: Antimycobacterial activity against Mycobacterium tuberculosis 02-1975 harboring gyrA Asp94Gly mutant gene by resazurin microtiter assay; assay type: functional; summary of the method: as §1
[4] = tested on: Mycobacterium tuberculosis; assay: Antimycobacterial activity against multidrug-resistant Mycobacterium tuberculosis 02-0319 harboring gyrA Asp94Ala mutant gene assessed as microbial susceptibility by agar proportion method; assay type: functional, organism-based; summary of the method: as §2
[5] = tested on: Mycobacterium tuberculosis; assay: Antimycobacterial activity against multidrug-resistant Mycobacterium tuberculosis 01-2834 by resazurin microtiter assay; assay type: functional; summary of the method: as §1
[6] = tested on: Mycobacterium tuberculosis; assay: Antimycobacterial activity against Mycobacterium tuberculosis 00-0715 harboring gyrA Ala90Val mutant gene assessed as microbial susceptibility by agar proportion method; assay type: functional, organism-based; summary of the method: as §2
[7] = tested on: Mycobacterium tuberculosis; assay: Antimycobacterial activity against multidrug-resistant Mycobacterium tuberculosis 01-0930 harboring gyrA Ala90Val mutant gene by resazurin microtiter assay; assay type: functional; summary of the method: as §1
[8] = tested on: Mycobacterium tuberculosis; assay: Antimycobacterial activity against multidrug-resistant Mycobacterium tuberculosis 08-0746 assessed as microbial susceptibility by agar proportion method; assay type: functional, organism-based
Summary of the method: (§3)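 Clinical isolates freshly subcultured on Löwenstein-Jensen medium at 37°C for no more than 4 weeks. Susceptibility by standard proportion method on 7H11 agar at breakpoints of 2 mg/liter ofloxacin and 0.5 mg/liter moxifloxacin and gatifloxacin. Drug stocks 1 mg/ml in 0.1 N NaOH, filter sterilized, held at −20°C under 2 months. Isolates scored susceptible or resistant.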

[9] = tested on: Mycobacterium tuberculosis; assay: Antimycobacterial activity against multidrug-resistant Mycobacterium tuberculosis 01-2834 by agar proportion method; assay type: functional, organism-based; summary of the method: as §2
[10] = tested on: Mycobacterium tuberculosis; assay: Antimycobacterial activity against multidrug-resistant Mycobacterium tuberculosis 08-0777 assessed as microbial susceptibility by agar proportion method; assay type: functional, organism-based; summary of the method: as §3
[11] = tested on: Mycobacterium tuberculosis; assay: Antimycobacterial activity against multidrug-resistant Mycobacterium tuberculosis 08-0779 assessed as microbial susceptibility by agar proportion method; assay type: functional, organism-based; summary of the method: as §3
[12] = tested on: Mycobacterium tuberculosis; assay: Antimycobacterial activity against multidrug-resistant Mycobacterium tuberculosis 08-0790 harboring gyrA Ala90Val mutant gene by resazurin microtiter assay; assay type: functional
Summary of the method: (§4)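 MIC was read by resazurin microtiter assay against ofloxacin, moxifloxacin and gatifloxacin. Isolates were used as fresh Löwenstein-Jensen subcultures kept at 37°C for no longer than 4 weeks.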

[13] = tested on: Mycobacterium tuberculosis; assay: Antimycobacterial activity against Mycobacterium tuberculosis 08-0773 harboring gyrA Pro8Ala mutant gene by resazurin microtiter assay; assay type: functional; summary of the method: as §1
[14] = tested on: Mycobacterium tuberculosis; assay: Antimycobacterial activity against multidrug-resistant Mycobacterium tuberculosis 08-0746 by resazurin microtiter assay; assay type: functional; summary of the method: as §4
[15] = tested on: Mycobacterium tuberculosis; assay: Antimycobacterial activity against multidrug-resistant Mycobacterium tuberculosis 03-0738 harboring gyrA Ala90Val mutant gene by resazurin microtiter assay; assay type: functional; summary of the method: as §4
[16] = tested on: Mycobacterium tuberculosis; assay: Antimycobacterial activity against Mycobacterium tuberculosis 04-0649 harboring gyrA Asp94Asn mutant gene by resazurin microtiter assay; assay type: functional; summary of the method: as §1
[17] = tested on: Mycobacterium tuberculosis; assay: Antimycobacterial activity against Mycobacterium tuberculosis 02-1975 harboring gyrA Asp94Gly mutant gene assessed as microbial susceptibility by agar proportion method; assay type: functional, organism-based; summary of the method: as §2
[18] = tested on: Mycobacterium tuberculosis; assay: Antimycobacterial activity against multidrug-resistant Mycobacterium tuberculosis 08-0791 harboring gyrA Ala90Val mutant gene assessed as microbial susceptibility by agar proportion method; assay type: functional, organism-based; summary of the method: as §3
[19] = tested on: Mycobacterium tuberculosis; assay: Antimycobacterial activity against Mycobacterium tuberculosis 08-0745 harboring gyrA Asp89Asn mutant gene assessed as microbial susceptibility by agar proportion method; assay type: functional, organism-based; summary of the method: as §2
[20] = tested on: Mycobacterium tuberculosis; assay: Antimycobacterial activity against multidrug-resistant Mycobacterium tuberculosis 01-0172 harboring gyrA Asp94Ala mutant gene assessed as microbial susceptibility by agar proportion method; assay type: functional, organism-based; summary of the method: as §2
[21] = tested on: Mycobacterium tuberculosis; assay: Antimycobacterial activity against Mycobacterium tuberculosis 08-0787 harboring gyrA Asp94His mutant gene assessed as microbial susceptibility and deletion of codons 678 and 679 in gyrB mutant gene assessed as microbial susceptibility by agar proportion method; assay type: functional, organism-based; summary of the method: as §2
[22] = tested on: Mycobacterium tuberculosis; assay: Antimycobacterial activity against multidrug-resistant Mycobacterium tuberculosis 99-1914 harboring gyrA Asp94Gly mutant gene by resazurin microtiter assay; assay type: functional; summary of the method: as §4
[23] = tested on: Mycobacterium tuberculosis; assay: Antimycobacterial activity against Mycobacterium tuberculosis 08-0771 harboring gyrA putative promoter mutant gene assessed as microbial susceptibility by agar proportion method; assay type: functional, organism-based; summary of the method: as §2
[24] = tested on: Mycobacterium tuberculosis; assay: Antimycobacterial activity against multidrug-resistant Mycobacterium tuberculosis 01-2230 harboring gyrA Asp94Gly mutant gene by resazurin microtiter assay; assay type: functional; summary of the method: as §1
[25] = tested on: Mycobacterium tuberculosis; assay: Antimycobacterial activity against multidrug-resistant Mycobacterium tuberculosis 08-0757 harboring gyrA Ala90Val mutant gene by resazurin microtiter assay; assay type: functional; summary of the method: as §4
[26] = tested on: Mycobacterium tuberculosis; assay: Antimycobacterial activity against multidrug-resistant Mycobacterium tuberculosis 08-0791 harboring gyrA Ala90Val mutant gene by resazurin microtiter assay; assay type: functional; summary of the method: as §4
[27] = tested on: Mycobacterium tuberculosis; assay: Antimycobacterial activity against multidrug-resistant Mycobacterium tuberculosis 01-2614 harboring gyrA Asp94Gly mutant gene assessed as microbial susceptibility by agar proportion method; assay type: functional, organism-based; summary of the method: as §2
[28] = tested on: Mycobacterium tuberculosis; assay: Antimycobacterial activity against Mycobacterium tuberculosis 08-0787 harboring gyrA Asp94His mutant gene and deletion of codons 678 and 679 in gyrB mutant gene by resazurin microtiter assay; assay type: functional; summary of the method: as §1
[29] = tested on: Mycobacterium tuberculosis; assay: Antimycobacterial activity against multidrug-resistant Mycobacterium tuberculosis 08-0744 harboring gyrA Asp94Tyr mutant gene by resazurin microtiter assay; assay type: functional; summary of the method: as §4
[30] = tested on: Mycobacterium tuberculosis; assay: Antimycobacterial activity against multidrug-resistant Mycobacterium tuberculosis 08-0744 harboring gyrA Asp94Tyr mutant gene assessed as microbial susceptibility by agar proportion method; assay type: functional, organism-based; summary of the method: as §3
[31] = tested on: Mycobacterium tuberculosis; assay: Antimycobacterial activity against multidrug-resistant Mycobacterium tuberculosis 08-0810 harboring gyrA Asp94Tyr mutant gene by resazurin microtiter assay; assay type: functional; summary of the method: as §4

Structure (SMILES)	MIC [1]	Activity [2]	MIC [3]	Activity [4]	MIC [5]	Activity [6]	MIC [7]	Activity [8]	Activity [9]	Activity [10]	Activity [11]	MIC [12]	MIC [13]	MIC [14]	MIC [15]	MIC [16]	Activity [17]	Activity [18]	Activity [19]	Activity [20]	also measured
COc1c(N2CCNC(C)C2)c(F)cc2c(=O)c(C(=O)O)cn(C3CC3)c12 (stereo unspecified) [GATIFLOXACIN]	0.25 µg/mL (≈ 0.666 µM)	Active	1 µg/mL (≈ 2.66 µM)	inactive	0.5 µg/mL (≈ 1.33 µM)	inactive	0.5 µg/mL (≈ 1.33 µM)	Active	inactive	Active	Active	0.5 µg/mL (≈ 1.33 µM)	<=0.062 mg/L	≤ 0.062 µg/mL	0.25 µg/mL (≈ 0.666 µM)	1 µg/mL (≈ 2.66 µM)	inactive	inactive	inactive	inactive	Activity [21]: inactive; MIC [22]: 1 µg/mL (≈ 2.66 µM); Activity [23]: Active; MIC [24]: 1 µg/mL (≈ 2.66 µM); MIC [25]: 1 µg/mL (≈ 2.66 µM); MIC [26]: 0.25 µg/mL (≈ 0.666 µM); Activity [27]: inactive; MIC [28]: 1 µg/mL (≈ 2.66 µM); MIC [29]: 1 µg/mL (≈ 2.66 µM); Activity [30]: inactive; MIC [31]: 1 µg/mL (≈ 2.66 µM)
CC1COc2c(N3CCN(C)CC3)c(F)cc3c(=O)c(C(=O)O)cn1c23 (stereo unspecified) [OFLOXACIN]	4 µg/mL (≈ 11.1 µM)	Active	8 µg/mL (≈ 22.1 µM)	inactive	4 µg/mL (≈ 11.1 µM)	inactive	4 µg/mL (≈ 11.1 µM)	Active	inactive	Active	Active	4 µg/mL (≈ 11.1 µM)	0.5 µg/mL (≈ 1.38 µM)	0.5 µg/mL (≈ 1.38 µM)	4 µg/mL (≈ 11.1 µM)	16 µg/mL (≈ 44.3 µM)	inactive	inactive	inactive	inactive	Activity [21]: inactive; MIC [22]: 8 µg/mL (≈ 22.1 µM); Activity [23]: Active; MIC [24]: 8 µg/mL (≈ 22.1 µM); MIC [25]: 8 µg/mL (≈ 22.1 µM); MIC [26]: 4 µg/mL (≈ 11.1 µM); Activity [27]: inactive; MIC [28]: 4 µg/mL (≈ 11.1 µM); MIC [29]: 8 µg/mL (≈ 22.1 µM); Activity [30]: inactive; MIC [31]: 8 µg/mL (≈ 22.1 µM)
COc1c(N2C[C@@H]3CCCN[C@@H]3C2)c(F)cc2c(=O)c(C(=O)O)cn(C3CC3)c12 [MOXIFLOXACIN]	0.25 µg/mL (≈ 0.623 µM)	Active	2 µg/mL (≈ 4.98 µM)	inactive	1 µg/mL (≈ 2.49 µM)	inactive	0.5 µg/mL (≈ 1.25 µM)	Active	inactive	Active	Active	1 µg/mL (≈ 2.49 µM)	<=0.125 mg/L	≤ 0.125 µg/mL	0.25 µg/mL (≈ 0.623 µM)	4 µg/mL (≈ 9.96 µM)	inactive	inactive	inactive	inactive	Activity [21]: inactive; MIC [22]: 2 µg/mL (≈ 4.98 µM); Activity [23]: Active; MIC [24]: 2 µg/mL (≈ 4.98 µM); MIC [26]: 0.5 µg/mL (≈ 1.25 µM); Activity [27]: inactive; MIC [28]: 2 µg/mL (≈ 4.98 µM); Activity [30]: inactive; MIC [31]: 2 µg/mL (≈ 4.98 µM)
